The text below walks through data of ChEMBL document CHEMBL5380838, “Novel Aryl Sulfonamide Derivatives as NLRP3 Inflammasome Inhibitors for the Potential Treatment of Cancer” (J Med Chem, 2023).

SMILES strings stand for the structures. Calls of active or inactive are those of the source. The calls are words filed in the database; no cut-off is given here.

A short description of data set [1]: Tlast in C57BL/6 mouse at 25 mg/kg, ip measured for 0.083 to 24 hrs by LC-MS/MS analysis. The class given is ADME, organism-based. Particulars: in vivo, time 0.083-24 hrs. Put shortly: (§1)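 Female C57BL/6 mice, 8 weeks old, 25–30 g, given a single IP dose of 25 mg/kg. Sampling at 5 and 20 min and 1, 2, 3, 6, 8 and 24 h, 3 mice per timepoint; Li-heparin plasma from the cava vein. ACN/MeOH precipitation with diclofenac internal standard, then LC-MS/MS in ESI(−) MRM mode, range 1–2000 ng/mL. Noncompartmental analysis, linear trapezoidal AUC.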

In data set [2] the test system is THP-1. Briefly: Suppression of IL-1beta processing in LPS-treated human THP-1 cells at 1 to 1000 nM incubated for 30 mins followed by ATP stimulation for 1 hr by ELISA method. It counts as functional, cell-based. As to conditions: dose 1-1000 nM, time 90.0 min.
The subject of data set [3] is BMDM. In words: Effect on AIM2 inflammasome activation in LPS-treated mouse BMDM cells assessed as IL-1beta release at 1 uM incubated for 30 mins followed by Poly (dA:dT) stimulation for 4 hrs by ELISA method. The class given is functional, cell-based. As to conditions: time 270.0 min. Put shortly:
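BMDMs primed with LPS 100 ng/mL for 3 h, then compound 1 µM in serum-free medium for 30 min, then poly(dA:dT) 1 µg/mL transfected with lipofectamine 2000 for 4 h; supernatant mouse IL-1β by ELISA.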
(In general: An ELISA detects its analyte on a solid surface through an enzyme-linked reagent.)

The test system of data set [4] is B16-F10. Briefly: Antiproliferative activity against LPS-treated mouse B16-F10 cells co-cultured with mouse peritoneal macrophages assessed as decrease in cell growth at 1 uM incubated for 30 mins followed by ATP stimulation for 1 hr measured after 48 hrs by cell counting method. As to conditions: time 49.5 hrs. The class given is functional, cell-based. Put shortly: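 Transwell co-culture (0.4 µm pores), 48 h: peritoneal macrophages from C57BL/6 mice (2 × 10^5, lower well) primed with LPS 1 µg/mL 2 h, then DMSO or compound 1 µM 30 min, then ATP 1 h; B16-F10 cells (2 × 10^3) in upper insert; tumor cells removed after 48 h and counted by image-based cytometer.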

A short description of data set [5]: Metabolic stability in human liver microsomes assessed as half life measured per mg protein at 1 uM measured upto 60 mins by LC-MS/MS analysis. It counts as ADME, Microsome. Put shortly: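 Pooled human or CD-1 male mouse liver microsomes at 0.5 mg/mL with test compound 1 µM in 50 mM phosphate pH 7.4 and 3 mM MgCl2, preincubated 10 min at 37 °C. Percent parent remaining vs 0 min measured by LC-MS/MS. Cli = k/microsomal conc. × 1000; mean ± SD, n = 2.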
Background: Microsomes from liver hold many membrane-bound enzymes, among them those of drug oxidation.

For data set [6], the system named is B16-F10. Briefly: Effect on ASC expression in cytosolic luciferase-transfected mouse B16-F10 cells xenografted in C57BL/6 mouse at 25 mg/kg, ip administered thrice weekly measured after 14 days by Western blot analysis. It counts as functional, organism-based. Particulars: time 14.0 day. In outline: (§2)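 Tumors from luciferase-expressing B16-F10 grafts in C57BL/6 mice, dosed IP at 25 mg/kg thrice weekly (DMSO controls), were excised at endpoint and homogenized in sucrose/HEPES/IGEPAL lysis buffer. Lysates were western blotted and bands expressed as fold ratio over β-actin (n = 5).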
(In western blotting, separated proteins are transferred to a membrane and probed.)

Data set [7] has as its system THP-1. Briefly: Suppression of caspase-1 expression in LPS-treated human THP-1 cells at 1 to 1000 nM incubated for 30 mins followed by ATP stimulation for 1 hr by […]. It counts as functional, cell-based. Particulars: dose 1-1000 nM, time 90.0 min. In outline: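 PMA-differentiated THP-1 cells (1 × 10^6/well) primed with LPS 1 µg/mL for 3 h, then DMSO or compound in serum-free medium for 30 min, then 5 mM ATP for 1 h. RIPA lysates (20 µg) and concentrated supernatants run on SDS-PAGE and western blotted for NLRP3, ASC, caspase-1 and IL-1β, normalized to GAPDH; three independent experiments.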

Data set [8] concerns THP-1. In words: Suppression of NLRP3 expression in LPS-treated human THP-1 cells at 1 to 1000 nM incubated for 30 mins followed by ATP stimulation for 1 hr […]. It counts as functional, cell-based. As to conditions: dose 1-1000 nM, time 90.0 min.
Data set [9] has as its system B16-F10. Briefly: Antitumor activity against cytosolic luciferase-transfected mouse B16-F10 cells xenografted in C57BL/6 mouse assessed as tumor reduction at 25 mg/kg, ip administered thrice weekly measured after 14 days by bioluminescence assay. As to conditions: time 14.0 day. The class given is functional, organism-based. Put shortly: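 Female C57BL/6 mice aged 6–8 weeks inoculated subcutaneously with 1 × 10^6 B16-F10 cells stably expressing cytosolic luciferase. From day 5, IP dosing of 25 mg/kg thrice weekly, DMSO for controls, five mice per group. Imaging after IP D-luciferin 150 mg/kg under 2.5% isoflurane, read after 15 min. Caliper volume = π/6 × a × b². Tumors excised day 14.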

The subject of data set [10] is B16-F10. In words: Effect on cleaved caspase-1 expression in cytosolic luciferase-transfected mouse B16-F10 cells xenografted in C57BL/6 mouse at 25 mg/kg, ip administered thrice weekly measured after 14 days by Western blot analysis. It counts as functional, organism-based. Particulars: time 14.0 day. In outline: as §2
Data set [11] is described as follows: AUC in C57BL/6 mouse at 25 mg/kg, ip measured for 0.083 to 24 hrs by LC-MS/MS analysis. As to conditions: in vivo.
Data set [12] has as its system THP-1. In words: Cytotoxicity against human THP-1 cells assessed as reduction in cell viability at 1 uM measured after 48 hrs by RealTime-Glo MT assay. It counts as toxicity, cell-based. As to conditions: thp-1, 48 h. Put shortly: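 THP-1 cells (10 × 10^4/well) treated with inhibitors at 1 µM and kept 48 h; RealTime-Glo reagent added, luminescence read every 12 h as a proxy for metabolically active cells; means of RLU ± SEM.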

Data set [13] in a line: Half life in C57BL/6 mouse at 25 mg/kg, ip measured for 0.083 to 24 hrs by LC-MS/MS analysis. The class given is ADME, organism-based. As to conditions: in vivo, time 0.083-24 hrs. Put shortly:
as §1

Data set [14] can be described thus: Cmax in C57BL/6 mouse at 25 mg/kg, ip measured for 0.083 to 24 hrs by LC-MS/MS analysis. It counts as ADME, organism-based. On the set-up: time upper 24 hrs, dose 25 mg/kg, time lower 0.083 hrs, route ip. Particulars: in vivo. Put shortly:
as §1

For data set [15], the system named is B16-F10. In words: Effect on total caspase-1 expression in cytosolic luciferase-transfected mouse B16-F10 cells xenografted in C57BL/6 mouse at 25 mg/kg, ip administered thrice weekly measured after 14 days by Western blot analysis. The class given is functional, organism-based. Particulars: time 14.0 day. In outline: as §2
The next data set concerns Mus musculus. In words: Antiinflammatory activity in LPS-induced C57BL/6 mouse assessed as reduction in IL-1beta production in peritoneal exudate at 25 mg/kg, ip pretreated for 30 mins followed by LPS induction measured after 4 hrs by ELISA method. It counts as functional, organism-based. As to conditions: time 4.5 hrs. Put shortly:
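C57BL/6 mice given inhibitor 25 mg/kg IP (vehicle DMSO) 30 min before IP LPS 1 mg/kg; after 4 h, peritoneal exudate and blood collected, plasma from centrifugation 1000g 15 min 4 °C; IL-1β measured by ELISA; mean ± SEM of three independent experiments.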

In data set [16] the test system is B16-F10. Briefly: Antiproliferative activity against cytosolic luciferase-transfected mouse B16-F10 cells xenografted in C57BL/6 mouse assessed as effect on cell growth at 25 mg/kg, ip administered thrice weekly measured after 5 days. The class given is functional, organism-based. Particulars: time 5.0 day.
Data set [17] has as its system BMDM. Briefly: Effect on NLRC4 inflammasome activation in LPS-treated mouse BMDM cells assessed as IL-1beta release at 1 uM incubated for 30 mins followed by Salmonella typhimurium flagellin stimulation for 2 hrs by ELISA method. It counts as functional, cell-based. Particulars: time 150.0 min. In outline: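 BMDMs primed with LPS 100 ng/mL for 3 h, then compound 1 µM in serum-free medium for 30 min, then flagellin 100 ng/mL for 2 h; supernatant mouse IL-1β by ELISA.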

The half-life is how long it takes for the measured level to halve. One may read the AUC as the area under the concentration-time curve, a measure of exposure. Read a high AUC as high exposure. As a reminder, the Cmax is the peak of the concentration-time curve. With `CC(C)[C@H](NS(=O)(=O)c1ccc([N+](=O)[O-])cc1)C(=O)Nc1c2c(cc3c1CCC3)CCC2`, the Tlast in data set [1] amounted to 24 h. Moreover, the result with THP-1 [2], with B16-F10 [4], in the data set on B16-F10 [9] and with Mus musculus was Active. Further, the result in the data set with BMDM [3], in the data set on B16-F10 [6], in the data set with THP-1 [7], in the data set with THP-1 [8], in the data set on B16-F10 [10] and in the data set with B16-F10 [15] was inactive. The outcome in the data set with B16-F10 [16] and in the data set on BMDM [17] was inactive. The half-life at 1 µM in [5] amounted to 0.508 h. The AUC in data set [11] was 3880 ng/mL.hr. In addition, in the data set on THP-1 [12], the Activity entry is listed as “Non-Toxic”. The molecule further gave a half-life in [13] of 9.5 h. In [14], the concentration peaked (Cmax) at 1670 ng/mL.
